Measured values as given in ChEMBL document CHEMBL1137730, “Synthesis and antiparasitic and antifungal evaluation of 2'-arylsubstituted-1H,1'H-[2,5']bisbenzimidazolyl-5-carboxamidines” (Eur J Med Chem, 2009).
Converted amounts (≈) assume the structure as drawn.

Experiments:
[1] = tested on: Trypanosoma brucei rhodesiense; test: Antiparasitic activity against Trypanosoma brucei rhodesiense STIB900; assay type: functional, organism-based
[2] = tested on: L6; test: Cytotoxicity against rat L6 cells by alamar blue assay; assay type: cell-based
Procedure, shortened: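 Rat L-6 myoblasts in culture; viability read by Alamar Blue.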

[3] = tested on: Trypanosoma cruzi; test: Antiparasitic activity against Trypanosoma cruzi Tulahuen C4 containing lacz gene at 0.81 ug/ml; assay type: functional; settings: Tulahen C4
[4] = tested on: Pichia kudriavzevii; test: Antifungal activity against Candida krusei ATCC 6258 by macro-broth dilution method; assay type: functional
Procedure, shortened: (§1)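 Macro-broth (tube) dilution; compounds and reference drugs dissolved in water or 40% DMSO-water as 400 µg/mL stock, brought to 100 µg/mL in the first tube by 4-fold dilution with culture medium and fungal suspension. Result reported as MIC.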

[5] = tested on: Leishmania donovani; test: Antiparasitic activity against Leishmania donovani MHOM-ET/67/L82 at 0.81 ug/ml; assay type: functional
[6] = tested on: Trypanosoma cruzi; test: Antiparasitic activity against Trypanosoma cruzi Tulahuen C4 containing lacz gene at 4.85 ug/ml; assay type: functional; settings: Tulahen C4
[7] = tested on: Leishmania donovani; test: Antiparasitic activity against Leishmania donovani MHOM-ET/67/L82 at 4.85 ug/ml; assay type: functional
[8] = tested on: Plasmodium falciparum; test: Antiparasitic activity against Plasmodium falciparum K1; assay type: functional, organism-based
[9] = tested on: Candida albicans; test: Antifungal activity against Candida albicans ATCC 10231 by macro-broth dilution method; assay type: functional; procedure, shortened: as §1

Structure (SMILES)	IC50 [1]	IC50 [2]	inhibition at 0.81 µg/mL [3]	MIC [4]	inhibition at 0.81 µg/mL [5]	inhibition at 4.85 µg/mL [6]	inhibition at 4.85 µg/mL [7]	IC50 [8]	MIC [9]
N=C(N)c1ccc2[nH]c(-c3ccc4nc(-c5ccc(OCc6ccccc6)cc5)[nH]c4c3)nc2c1	0.81 µg/mL (≈ 1.77 µM)	17.4 µg/mL (≈ 37.9 µM)	≤ 50%	25 µg/mL (≈ 54.5 µM)	≤ 50%	≤ 70%	≤ 70%	0.017 µg/mL (≈ 0.0371 µM)	12.5 µg/mL (≈ 27.3 µM)
COc1cc(-c2nc3ccc(-c4nc5cc(C(=N)N)ccc5[nH]4)cc3[nH]2)ccc1OCc1ccccc1	0.57 µg/mL (≈ 1.17 µM)	19.8 µg/mL (≈ 40.5 µM)	≤ 50%	50 µg/mL (≈ 102 µM)	≤ 50%	≤ 70%	≤ 70%	0.023 µg/mL (≈ 0.0471 µM)	25 µg/mL (≈ 51.2 µM)
CC(C)(C)c1ccc(-c2nc3ccc(-c4nc5cc(C(=N)N)ccc5[nH]4)cc3[nH]2)cc1	1.06 µg/mL (≈ 2.59 µM)	13 µg/mL (≈ 31.8 µM)	≤ 50%	12.5 µg/mL (≈ 30.6 µM)	≤ 50%	≤ 70%	≤ 70%	0.031 µg/mL (≈ 0.0759 µM)	1.56 µg/mL (≈ 3.82 µM)
N=C(N)c1ccc2[nH]c(-c3ccc4nc(-c5cc(C(F)(F)F)cc(C(F)(F)F)c5)[nH]c4c3)nc2c1		76.8 µg/mL (≈ 157 µM)	≤ 50%	25 µg/mL (≈ 51.2 µM)	≤ 50%	≤ 70%	≤ 70%	0.63 µg/mL (≈ 1.29 µM)	50 µg/mL (≈ 102 µM)
N=C(N)c1ccc2[nH]c(-c3ccc4nc(-c5ccc(F)c(F)c5)[nH]c4c3)nc2c1	0.33 µg/mL (≈ 0.85 µM)	29.8 µg/mL (≈ 76.7 µM)	≤ 50%	25 µg/mL (≈ 64.4 µM)	≤ 50%	≤ 70%	≤ 70%	0.015 µg/mL (≈ 0.0386 µM)	25 µg/mL (≈ 64.4 µM)
N=C(N)c1ccc2[nH]c(-c3ccc4nc(-c5ccccc5Oc5ccc(Cl)cc5)[nH]c4c3)nc2c1		> 90 µg/mL	≤ 50%	50 µg/mL (≈ 104 µM)	≤ 50%	≤ 70%	≤ 70%	0.193 µg/mL (≈ 0.403 µM)	50 µg/mL (≈ 104 µM)
N=C(N)c1ccc2[nH]c(-c3ccc4nc(-c5cc(C(F)(F)F)ccc5Cl)[nH]c4c3)nc2c1		31.8 µg/mL (≈ 69.9 µM)	≤ 50%		≤ 50%	≤ 70%	≤ 70%	0.064 µg/mL (≈ 0.141 µM)	
N=C(N)c1ccc2[nH]c(-c3ccc4nc(-c5ccc(F)cc5)[nH]c4c3)nc2c1	0.04 µg/mL (≈ 0.108 µM)	2.48 µg/mL (≈ 6.7 µM)	≤ 50%	12.5 µg/mL (≈ 33.7 µM)	≤ 50%	≤ 70%	≤ 70%	0.01 µg/mL (≈ 0.027 µM)	25 µg/mL (≈ 67.5 µM)
CC(C)(C)c1cccc(-c2nc3ccc(-c4nc5cc(C(=N)N)ccc5[nH]4)cc3[nH]2)c1O		13.4 µg/mL (≈ 31.6 µM)	≤ 50%	6.25 µg/mL (≈ 14.7 µM)	≤ 50%	≤ 70%	≤ 70%	0.211 µg/mL (≈ 0.497 µM)	3.12 µg/mL (≈ 7.35 µM)
N=C(N)c1ccc2[nH]c(-c3ccc4nc(-c5cc(F)ccc5Oc5ccc(Cl)cc5)[nH]c4c3)nc2c1		> 90 µg/mL	≤ 50%	50 µg/mL (≈ 101 µM)	≤ 50%	≤ 70%	≤ 70%	0.634 µg/mL (≈ 1.28 µM)	50 µg/mL (≈ 101 µM)
N=C(N)c1ccc2[nH]c(-c3ccc4nc(-c5ccccc5F)[nH]c4c3)nc2c1	0.08 µg/mL (≈ 0.216 µM)	26.8 µg/mL (≈ 72.4 µM)	≤ 50%	12.5 µg/mL (≈ 33.7 µM)	≤ 50%	≤ 70%	≤ 70%	0.007 µg/mL (≈ 0.0189 µM)	12.5 µg/mL (≈ 33.7 µM)
N=C(N)c1ccc2[nH]c(-c3ccc4nc(-c5ccc6ccccc6c5)[nH]c4c3)nc2c1	0.389 µg/mL (≈ 0.967 µM)	34.7 µg/mL (≈ 86.2 µM)	≤ 50%	25 µg/mL (≈ 62.1 µM)	≤ 50%	≤ 70%	≤ 70%	0.016 µg/mL (≈ 0.0398 µM)	6.25 µg/mL (≈ 15.5 µM)
N=C(N)c1ccc2[nH]c(-c3ccc4nc(-c5ccc(OCc6ccccc6)c(OCc6ccccc6)c5)[nH]c4c3)nc2c1	1.06 µg/mL (≈ 1.88 µM)	> 90 µg/mL	≤ 50%	50 µg/mL (≈ 88.6 µM)	≤ 50%	≤ 70%	≤ 70%	0.061 µg/mL (≈ 0.108 µM)	25 µg/mL (≈ 44.3 µM)
N=C(N)c1ccc2[nH]c(-c3ccc4nc(-c5ccc(Oc6ccc(Cl)cc6)cc5)[nH]c4c3)nc2c1	0.708 µg/mL (≈ 1.48 µM)	46 µg/mL (≈ 96 µM)	≤ 50%	25 µg/mL (≈ 52.2 µM)	≤ 50%	≤ 70%	≤ 70%	0.028 µg/mL (≈ 0.0585 µM)	25 µg/mL (≈ 52.2 µM)
COc1cc(OC)cc(-c2nc3ccc(-c4nc5cc(C(=N)N)ccc5[nH]4)cc3[nH]2)c1	0.59 µg/mL (≈ 1.43 µM)	25.5 µg/mL (≈ 61.8 µM)	≤ 50%	50 µg/mL (≈ 121 µM)	≤ 50%	≤ 70%	≤ 70%	0.017 µg/mL (≈ 0.0412 µM)	50 µg/mL (≈ 121 µM)
COc1ccc(-c2nc3ccc(-c4nc5cc(C(=N)N)ccc5[nH]4)cc3[nH]2)cc1OC	0.06 µg/mL (≈ 0.145 µM)	> 90 µg/mL	≤ 50%	25 µg/mL (≈ 60.6 µM)	≤ 50%	≤ 70%	≤ 70%	0.008 µg/mL (≈ 0.0194 µM)	25 µg/mL (≈ 60.6 µM)
N=C(N)c1ccc2[nH]c(-c3ccc4nc(-c5ccc(O)cc5)[nH]c4c3)nc2c1	0.017 µg/mL (≈ 0.0461 µM)	4.2 µg/mL (≈ 11.4 µM)						0.013 µg/mL (≈ 0.0353 µM)	0.78 µg/mL (≈ 2.12 µM)
N=C(N)c1ccc2[nH]c(-c3ccc4nc(-c5cccc6ccccc56)[nH]c4c3)nc2c1	0.48 µg/mL (≈ 1.19 µM)	8.72 µg/mL (≈ 21.7 µM)	≤ 50%	12.5 µg/mL (≈ 31.1 µM)	≤ 50%	≤ 70%	≤ 70%	0.016 µg/mL (≈ 0.0398 µM)	0.78 µg/mL (≈ 1.94 µM)
COc1ccc(-c2nc3ccc(-c4nc5cc(C(=N)N)ccc5[nH]4)cc3[nH]2)cc1	0.009 µg/mL (≈ 0.0235 µM)	10 µg/mL (≈ 26.1 µM)						0.015 µg/mL (≈ 0.0392 µM)	> 100 µg/mL
OC(Cn1cncn1)(Cn1cncn1)c1ccc(F)cc1F [FLUCONAZOLE]				25 µg/mL (≈ 81.6 µM)					0.78 µg/mL (≈ 2.55 µM)
COc1ccc(Oc2ccc(-c3nc4ccc(-c5nc6cc(C(=N)N)ccc6[nH]5)cc4[nH]3)cc2)cc1OC	0.036 µg/mL (≈ 0.0714 µM)	29.4 µg/mL (≈ 58.3 µM)	≤ 50%	6.25 µg/mL (≈ 12.4 µM)	≤ 50%	≤ 70%	≤ 70%	0.015 µg/mL (≈ 0.0297 µM)	3.12 µg/mL (≈ 6.18 µM)
Nc1nc(N)nc(Nc2ccc([As]3SCC(CO)S3)cc2)n1 (stereo unspecified) [MELARSOPROL]	0.003 µg/mL								
